Test results reported in ChEMBL document CHEMBL1926544, “Tyrosine-based 1-(S)-[3-hydroxy-2-(phosphonomethoxy)propyl]cytosine and -adenine ((S)-HPMPC and (S)-HPMPA) prodrugs: synthesis, stability, antiviral activity, and in vivo transport studies” (J Med Chem, 2011).

Legend:
[1] = Antiviral activity against Cowpox virus Brighton infected in HFF cells incubated for 3 days by plaque reduction assay; assay type: functional, cell-based, Cowpox virus (Brighton Red)
Vaccinia virus = assay: Antiviral activity against Vaccinia virus Copenhagen infected in HFF cells incubated for 3 days by plaque reduction assay; assay type: functional, organism-based, Orthopoxvirus vaccinia
Human alphaherpesvirus 1 = assay: Antiviral activity against HSV1 KOS infected in HFF cells incubated for 3 days by plaque reduction assay; assay type: functional, organism-based
Method in brief: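 HFF monolayer plaque reduction, about 100 plaques per well. Drug overlay (100 µM down to 0.03 µM), about 3 days incubation, crystal violet staining, macroscopic plaques counted. IC50 from regression of % plaque reduction relative to no-drug wells. Duplicate; acyclovir run as positive control.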

Human betaherpesvirus 5 = assay: Antiviral activity against HCMV Towne infected in HFF cells incubated for 10 days by plaque reduction assay; assay type: functional, organism-based
Method in brief: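 Towne strain (plaque-purified P0) on HFF cells, about 100 plaques per well. Drug overlay (100 µM down to 0.03 µM), about 10 days incubation, crystal violet staining, microscopic plaques counted. IC50 from regression of % plaque reduction versus no-drug wells. Duplicate; ganciclovir as positive control.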

KB = assay: Cytotoxicity against human KB cells after 48 hrs by crystal violet staining based spectrophotometric analysis; assay type: cell-based
Method in brief: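 KB cells at 5000 per well, left overnight at 37 °C. Compound added at eight concentrations in triplicate, 48 h at 37 °C in CO2 (two population doublings). Cells ethanol-fixed and crystal violet stained; dye eluted with acidified ethanol, read at 570 nm. IC50 by regression of % inhibition against log concentration.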

HFF = assay: Cytotoxicity against HFF cells after 48 hrs by visual cytotoxicity observation assay; assay type: cell-based, Homo sapiens
[2] = Half life in phosphate buffer at pH 6.5 at 37 degC by LC/MS analysis; assay type: physicochemical
[3] = Half life in phosphate buffer at pH 7.4 at 37 degC assessed as half life by LC/MS analysis; assay type: physicochemical
[4] = Half life in Sprague-Dawley rat intestinal homogenate at pH 6.5 by LC/MS analysis; assay type: ADME, tissue-based, Intestine
Method in brief: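 Compound stock (1 mg/ml, 400 µL) mixed with 260 µL buffer and 140 µL homogenate, 37 °C. Samples taken over time, quenched with methanol, centrifuged, supernatant analysed by LC-MS (C18, acetonitrile gradient in ammonium acetate pH 5.5). Run separately for each phosphorus diastereomer.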

Plasma [5] = assay: Drug level in CFW Swiss-Webster mouse plasma assessed as (S)-cHPMPA levels dosed at 10 mg equivalent of (S)-9-[3-hydroxy-2-(phosphonomethoxy)propyl]adenine/kg, po by LC-MS analysis; assay type: ADME, organism-based; conditions: in vivo
Method in brief: (§1)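 CFW Swiss-Webster mice, 4 weeks old, 25 g, fasted 18 h with water. Prodrug given by gavage in water at 10 mg eq (of HPMPA)/kg. Plasma by cardiac puncture at 1, 2, 3, 4 and 8 h, 5 mice per time point, one sample per mouse. Solid-phase extraction, then LC-MS (ESI positive) against internal-standard calibration curves.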

Plasma [6] = assay: Drug level in CFW Swiss-Webster mouse plasma dosed at 10 mg equivalent of (S)-9-[3-hydroxy-2-(phosphonomethoxy)propyl]adenine/kg, po by LC-MS analysis; assay type: ADME, organism-based; conditions: in vivo; method in brief: as §1
[7] = Orthopoxvirus vaccinia, Copenhagen, HFF, 72 h
[8] = Human alphaherpesvirus 1, KOS, HFF, 72 h
[9] = Human betaherpesvirus 5, Towne, HFF, 240 h

Row | SMILES | IC50 ([1]; Cowpox virus, HFF, 72 h) [µM] | IC50 (Human alphaherpesvirus 1; [8]) [µM] | IC50 (Human betaherpesvirus 5; [9]) [µM] | IC50 (KB) [µM] | IC50 (HFF; Homo sapiens, HFF, 48 h) [µM] | half-life [2] [h] | half-life [3] [h] | half-life [4] [h] | also measured
1 | Nc1ncnc2c1ncn2C[C@H]1COP(=O)(O)CO1 | 0.6 | 30 | 1.3 | > 100 | 100 |  |  |  | IC50 (Vaccinia virus; [7]): 1 µM
2 | CC(C)CNC(=O)[C@@H](N)Cc1ccc(OP(=O)(O)CO[C@H](CO)Cn2cnc3c(N)ncnc32)cc1 | 3 | 45 | 0.29 | > 100 | 100 |  |  |  | IC50 (Vaccinia virus; [7]): 0.5 µM
3 | COC(=O)[C@@H](N)Cc1ccc(O[P@@]2(=O)CO[C@@H](Cn3ccc(N)nc3=O)CO2)cc1 |  |  |  |  |  | 4.27 | 2.02 | < 0.5 | 
4 | COC(=O)[C@@H](N)Cc1ccc(O[P@]2(=O)CO[C@@H](Cn3ccc(N)nc3=O)CO2)cc1 |  |  |  |  |  | 0.933 | 0.317 | < 0.5 | 
5 | COC(=O)[C@H](N)Cc1ccc(O[P@@]2(=O)CO[C@@H](Cn3ccc(N)nc3=O)CO2)cc1 |  |  |  |  |  | 6.42 | 2.1 | 3.5 | 
6 | COC(=O)[C@H](N)Cc1ccc(O[P@]2(=O)CO[C@@H](Cn3ccc(N)nc3=O)CO2)cc1 |  |  |  |  |  | 1.52 | 0.35 | 1.2 | 
7 | CC(C)OC(=O)[C@@H](N)Cc1ccc(O[P@@]2(=O)CO[C@@H](Cn3ccc(N)nc3=O)CO2)cc1 |  |  |  |  |  | 12.8 | 3.98 | < 0.5 | 
8 | CC(C)OC(=O)[C@@H](N)Cc1ccc(O[P@]2(=O)CO[C@@H](Cn3ccc(N)nc3=O)CO2)cc1 |  |  |  |  |  | 2.02 | 0.367 | < 0.5 | 
9 | CC(C)(C)NC(=O)[C@H](N)Cc1ccc(O[P@@]2(=O)CO[C@@H](Cn3ccc(N)nc3=O)CO2)cc1 |  |  |  |  |  | 28.9 | 10.5 | 28.9 | 
10 | CC(C)(C)NC(=O)[C@H](N)Cc1ccc(O[P@]2(=O)CO[C@@H](Cn3ccc(N)nc3=O)CO2)cc1 |  |  |  |  |  | 3.5 | 1 | 3.85 | 
11 | COC(=O)[C@@H](N)Cc1ccc(O[P@@]2(=O)CO[C@@H](Cn3cnc4c(N)ncnc43)CO2)cc1 |  |  |  |  |  | 5.5 |  | < 0.5 | 
12 | COC(=O)[C@@H](N)Cc1ccc(O[P@]2(=O)CO[C@@H](Cn3cnc4c(N)ncnc43)CO2)cc1 |  |  |  |  |  | 0.917 |  | < 0.5 | 
13 | CC(C)CNC(=O)[C@@H](N)Cc1ccc(O[P@@]2(=O)CO[C@@H](Cn3cnc4c(N)ncnc43)CO2)cc1 |  |  |  |  |  | 12.8 | 3.85 | 12.8 | 
14 | CC(C)CNC(=O)[C@@H](N)Cc1ccc(O[P@]2(=O)CO[C@@H](Cn3cnc4c(N)ncnc43)CO2)cc1 |  |  |  |  |  | 2.03 | 0.433 | 1.9 | 
15 | COC(=O)[C@H](Cc1ccc(O[P@@]2(=O)CO[C@@H](Cn3cnc4c(N)ncnc43)CO2)cc1)NC(=O)[C@@H](N)C(C)C |  |  |  |  |  | 5.77 | 1.1 | < 0.5 | 
16 | COC(=O)[C@H](Cc1ccc(O[P@]2(=O)CO[C@@H](Cn3cnc4c(N)ncnc43)CO2)cc1)NC(=O)[C@@H](N)C(C)C |  |  |  |  |  | 1.58 | 0.25 | < 0.5 | 
17 | Nc1ncnc2c1ncn2C[C@@H](CO)OCP(=O)(O)O | 4 | 35 | 0.41 | > 100 | 100 |  |  |  | IC50 (Vaccinia virus; [7]): 2 µM

Row | SMILES | IC50 ([1]; Cowpox virus, HFF, 72 h) [µM] | IC50 (Human alphaherpesvirus 1; [8]) [µM] | IC50 (Human betaherpesvirus 5; [9]) [µM] | IC50 (KB) [µM] | IC50 (HFF; Homo sapiens, HFF, 48 h) [µM] | half-life [2] [h] | half-life [3] [h] | half-life [4] [h] | also measured
18 | C/C(=N\NC(N)=S)c1ccccn1 |  |  |  | 3 |  |  |  |  | 
19 | COC(=O)[C@@H](N)Cc1ccc(OP2(=O)CO[C@@H](Cn3ccc(N)nc3=O)CO2)cc1 (mixture of isomers) | 50 | 25 | 0.23 | > 100 | > 100 |  |  |  | IC50 (Vaccinia virus; [7]): 4 µM
20 | COC(=O)[C@H](N)Cc1ccc(OP2(=O)CO[C@@H](Cn3ccc(N)nc3=O)CO2)cc1 (mixture of isomers) | 35 | 35 | 0.2 | > 100 | > 100 |  |  |  | IC50 (Vaccinia virus; [7]): 25 µM
21 | CC(C)(C)NC(=O)[C@H](N)Cc1ccc(OP2(=O)CO[C@@H](Cn3ccc(N)nc3=O)CO2)cc1 (mixture of isomers) | 20 | 1.5 | < 0.1 | > 100 | > 100 |  |  |  | IC50 (Vaccinia virus; [7]): 10 µM
22 | COC(=O)[C@H](Cc1ccc(OP2(=O)CO[C@@H](Cn3ccc(N)nc3=O)CO2)cc1)NC(=O)[C@@H](N)C(C)C (mixture of isomers) | 30 | 15 | < 0.1 | > 100 |  |  |  |  | IC50 (Vaccinia virus; [7]): 20 µM
23 | COC(=O)[C@H](Cc1ccc(OP2(=O)CO[C@@H](Cn3cnc4c(N)ncnc43)CO2)cc1)NC(=O)[C@@H](N)C(C)C (mixture of isomers) | 8 | 35 | 0.3 | > 100 | > 100 |  |  |  | IC50 (Vaccinia virus; [7]): 4 µM
24 | CC(C)OC(=O)[C@@H](N)Cc1ccc(OP2(=O)CO[C@@H](Cn3ccc(N)nc3=O)CO2)cc1 (mixture of isomers; form 1) |  |  | 0.12 | > 100 | > 100 |  |  |  | IC50 ([1]; hff): 40 µM; IC50 (Vaccinia virus; hff): 30 µM; IC50 (Human alphaherpesvirus 1; hff): 20 µM
25 | COC(=O)[C@@H](N)Cc1ccc(OP2(=O)CO[C@@H](Cn3cnc4c(N)ncnc43)CO2)cc1 (mixture of isomers; form 1) | 7 | 25 | 0.45 | > 100 | > 100 |  |  |  | IC50 (Vaccinia virus; [7]): 3 µM
26 | CC(C)CNC(=O)[C@@H](N)Cc1ccc(OP2(=O)CO[C@@H](Cn3cnc4c(N)ncnc43)CO2)cc1 (mixture of isomers; form 1) |  | 50 |  | > 100 | > 100 |  |  |  | IC50 ([1]; hff): 7 µM; IC50 (Vaccinia virus; hff): 4.5 µM; IC50 (Human betaherpesvirus 5; hff): 0.3 µM
27 | COC(=O)[C@@H](N)Cc1ccc(OP2(=O)CO[C@@H](Cn3cnc4c(N)ncnc43)CO2)cc1 (mixture of isomers; form 2) |  |  |  |  |  |  |  |  | IC50 ([1]; hff): 3.5 µM; IC50 (Human alphaherpesvirus 1; hff): 35 µM
28 | CC(C)OC(=O)[C@@H](N)Cc1ccc(OP2(=O)CO[C@@H](Cn3ccc(N)nc3=O)CO2)cc1 (mixture of isomers; form 2) |  |  |  |  |  |  |  |  | IC50 ([1]; hff): 10 µM; IC50 (Vaccinia virus; hff): 8 µM; IC50 (Human alphaherpesvirus 1; hff): 3 µM; IC50 (Human betaherpesvirus 5; hff): 0.22 µM
29 | CC(C)CNC(=O)[C@@H](N)Cc1ccc(OP2(=O)CO[C@@H](Cn3cnc4c(N)ncnc43)CO2)cc1.Cl (mixture of isomers; form 2) |  |  |  |  |  |  |  |  | IC50 ([1]; hff): 2 µM; IC50 (Vaccinia virus; hff): 1.5 µM; IC50 (Human alphaherpesvirus 1; hff): 35 µM; IC50 (Human betaherpesvirus 5; hff): 1.3 µM; IC50 (HFF; hff): 100 µM; Drug uptake (Plasma [5]): 80%; Drug uptake (Plasma [6]): 20%
30 | CC(C)CNC(=O)[C@@H](N)Cc1ccc(OP2(=O)CO[C@@H](Cn3cnc4c(N)ncnc43)CO2)cc1 (mixture of isomers; form 3) |  |  |  |  |  |  |  |  | IC50 ([1]; hff): 2.5 µM; IC50 (Vaccinia virus; hff): 1 µM; IC50 (Human betaherpesvirus 5; hff): 0.55 µM
31 | Nc1nc2c(ncn2COCCO)c(=O)[nH]1 [ACYCLOVIR] |  | 0.6 |  |  |  |  |  |  | 
32 | Nc1ccn(C[C@@H](CO)OCP(=O)(O)O)c(=O)n1 [CIDOFOVIR] | 30 |  | 0.28 | > 100 | 100 |  |  |  | 
33 | Nc1ccn(C[C@H]2COP(=O)(O)CO2)c(=O)n1 [CYCLIC CIDOFOVIR] | 30 | 50 |  | > 100 | > 100 |  |  |  | 
34 | Nc1nc2c(ncn2COC(CO)CO)c(=O)[nH]1 [GANCICLOVIR] |  |  | 0.14 |  | > 100 |  |  |  | 
